# Key:
# [1] = Antitumor activity against mouse B16 melanoma cells, calculated as average change in body weight from onset to termination of therapy; assay type: functional
# Procedure, shortened: (§1)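 Tumor-bearing mice in groups of five, dosed i.p. daily for 6 days from 24 h post-implantation with suspensions in Tween 80/isotonic saline at 10-150 mg/kg per day; vehicle controls run alongside. Mice weighed during the experiment. Average percent body-weight change from onset to termination of therapy was taken as the toxicity index, reported at the optimal-survival dose.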
# L1210 = assay: Antitumor activity against L1210 leukemia cells in mice, activity is expressed as optimal effective dose.; assay type: functional, Mus musculus
# Procedure, shortened: (§2)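 Transplanted tumor in mice, given i.p. once daily for 6 consecutive days starting 24 h after implantation. Doses span 10-150 mg/kg per day as fine suspensions homogenized in a few drops of 20% aqueous Tween 80 and made up with isotonic saline. Groups of five; vehicle-injected tumor-bearing controls. %T/C = mean survival time treated/control × 100. Value is the daily dose giving maximum %T/C.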
# Mus musculus [2] = organism: Mus musculus; assay: Antitumor activity against B16 melanoma cells in mice, activity is expressed as optimal effective dose; assay type: functional; procedure, shortened: as §2
# [3] = Antitumor activity against B16 melanoma cells in mice, activity is expressed as average survival time of treated/control animals x 100.; assay type: functional, Mus musculus
# Procedure, shortened: (§3)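 Compound given ip as a fine suspension (homogenized in drops of 20% aqueous Tween 80, made to volume with isotonic saline) at 10-150 mg/kg per day, once daily for 6 consecutive days starting 24 h after implantation. Vehicle-injected tumor-bearing controls were included. Read-out was survival time; body-weight change over therapy was the toxicity indicator.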
# Mus musculus [4] = organism: Mus musculus; assay: Antitumor activity against B16 melanoma cells in mice. Activity is expressed as optimal effective dose.; assay type: functional; procedure, shortened: as §2
# Mus musculus [5] = organism: Mus musculus; assay: Antitumor activity against L1210 leukemia cells in mice calculated as average change in body weight from onset to termination of therapy; assay type: functional; procedure, shortened: as §1
# Mus musculus [6] = organism: Mus musculus; assay: Antitumor activity against L1210 leukemia cells in mice, activity is expressed as optimal effective dose; assay type: functional; procedure, shortened: as §2
# Mus musculus [7] = organism: Mus musculus; assay: Antitumor activity against L1210 leukemia cells in mice (activity expressed as average survival time of treated/control animals x 100); assay type: functional; procedure, shortened: as §3
# Mus musculus [8] = organism: Mus musculus; assay: Antitumor activity against B16 melanoma cells in mice, activity is expressed as optimal effective dose.; assay type: functional; procedure, shortened: as §2
# Mus musculus [9] = organism: Mus musculus; assay: Antitumor activity against L1210 leukemia cells in mice, activity is expressed as average survival time of treated/control animals x 100; assay type: functional; procedure, shortened: as §3
Compound,Weight change [1] [%],Dose (L1210) [mg/kg],Dose (Mus musculus [2]) [mg/kg],T/C [3] [%],Dose (Mus musculus [4]) [mg/kg],Weight change (Mus musculus [5]) [%],Dose (Mus musculus [6]) [mg/kg],T/C (Mus musculus [7]) [%],Dose (Mus musculus [8]) [mg/kg],T/C (Mus musculus [9]) [%]
Cc1ccc(S(=O)(=O)N(C)NS(=O)(=O)Cc2ccccc2)cc1,-2.4,50,50,172,,,,,,
Cc1ccc(S(=O)(=O)N(C)NS(=O)(=O)c2ccc(Br)cc2)cc1,-5.1,,,,150,5.6,50,,,
CN(NS(=O)(=O)c1ccc2ccccc2c1)S(=O)(=O)c1ccc2ccccc2c1,4.6,,100,,,-3.3,150,,,
CN(NS(=O)(=O)c1ccc(Br)cc1)S(=O)(=O)c1ccc(Br)cc1,-3.8,,50,160,,1.7,150,,,
CN(NS(=O)(=O)c1ccc2ccccc2c1)S(=O)(=O)c1ccc(Br)cc1,3.7,,200,,,18.3,100,123,,
CN(NS(C)(=O)=O)S(C)(=O)=O,-7.9,,50,278,,-15.3,25,340,,
Cc1ccc(S(=O)(=O)NN(C)S(=O)(=O)c2ccc(Br)cc2)cc1,,,,,,,100,,,
COc1ccc(S(=O)(=O)N(CCCl)NS(=O)(=O)c2ccccc2)cc1,-2.8,,,138,12.5,4.8,10,136,,
CN(NS(=O)(=O)c1ccccc1)S(=O)(=O)c1ccc(Br)cc1,1.5,,,160,,,,,100,
CN(NS(=O)(=O)c1ccc(Br)cc1)S(C)(=O)=O,-11.4,,100,235,,6.3,40,191,,
COc1ccc(S(=O)(=O)N(CCCl)NS(C)(=O)=O)cc1,3.8,,,184,10,-10.9,10,,,214
COc1ccc(S(=O)(=O)NN(C)S(C)(=O)=O)cc1,-11.9,60,60,233,,-13.7,,221,,
COc1ccc(S(=O)(=O)NN(C)S(=O)(=O)c2ccc(Br)cc2)cc1,1.3,,100,,,7.8,100,,,
COc1ccc(S(=O)(=O)N(C)NS(=O)(=O)c2ccccc2[N+](=O)[O-])cc1,1.5,,150,158,,,,,,
COc1ccc(S(=O)(=O)N(C)NS(=O)(=O)c2ccc(Br)cc2)cc1,-0.1,,,,100,3.4,100,,,

# Reference: ChEMBL document CHEMBL1123555, “1,2-Bis(sulfonyl)hydrazines. 3. Effects of structural modification on antineoplastic activity” (1987)
